The values below come from the array DNA melting data of Ke et al. (doi:10.1101/2024.01.08.574731).

A short description of series [1]: folding enthalpy; higher = less favourable; fluorescence melt of hairpins on a sequencing array, two-state fit. The settings on record: sodium 0.088 M. The method in brief: (§1)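 Cy3 signals were normalised both to pre-quench Cy3 and to control constructs. They came from library hairpins carrying annealed Cy3 and quencher oligos on a sequenced MiSeq flow cell, imaged in 50 mM Na-HEPES pH 8.0, 25 mM NaCl, in 2.5 °C steps up to 60 °C. Bootstrapped two-state fits gave melting temperature and folding enthalpy, and four replicates were combined by inverse variance. Fitted temperatures were then raised by 9.35 °C to match UV melts.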

The nature of series [2]: melting temperature; fluorescence melt of hairpins on a sequencing array, two-state fit, raised by 9.35 °C to match UV melts. To be noted: sodium 0.088 M. The method in brief:
as §1

GATTTCGAAAGAAATC ((((((....)))))): the folding enthalpy in series [1] was -38.2 kcal/mol. Also, the Tm in series [2] was found to be 55 °C.
Taken in the same sequence, the figures for GATTTGACGAAAGTCATC (((..(((....)))))) were -8.24 kcal/mol and 27.3 °C.
Consider GATTTGCGAAAGCAGATC (((.(((....))).))), for which the folding enthalpy in series [1] is -32 kcal/mol. In series [2], the Tm amounted to 50 °C.
Consider GATTTGGGAAACCAAGTC ((.((((....)))).)), for which the folding enthalpy in series [1] was -28.7 kcal/mol. Moreover, the Tm in series [2] was found to be 38.8 °C.
For GATTTTGGAAACAGAATC ((((.((....)).)))), the folding enthalpy in series [1] was -24.7 kcal/mol. In addition, the Tm in series [2] was 32.1 °C.
For GATTTTGGAAACGAAATC (((((.(....).))))), in that order: -34.9 kcal/mol and 39.6 °C.
Taken in the same sequence, the figures for GCAAAAGAAATTTTGC ((((((....)))))) were -25.9 kcal/mol and 46.3 °C.
For GCAAACACGAAAGTGTGC (((..(((....)))))), in that order: -15.4 kcal/mol and 48.6 °C.
GCAAACCGAAAGGTATGC (((.(((....))).))): the folding enthalpy in series [1] is -37.5 kcal/mol. In addition, in series [2], the Tm turned out to be 53.4 °C.
Taken in the same sequence, the figures for GCAAACGAAAGTTATGC ((((((....))).))) were -24.3 kcal/mol and 38.4 °C.
For GCAAACGAAAGTTCGTGC ((((((....)))..))), in that order: -17.3 kcal/mol and 35.6 °C.
GCAAACGAAAGTTGATGC ((((((....)))..))): the folding enthalpy in series [1] was -15.2 kcal/mol. In series [2], the Tm was determined as 35.9 °C.
For GCAAACGGAAACGTTTAC (.(((((....))))).), in series [1], the folding enthalpy was -18.7 kcal/mol. For the same sequence, the Tm in series [2] was 38.4 °C.
Taken in the same sequence, the figures for GCAAACTCGAAAGAGTGC (((..(((....)))))) were -18 kcal/mol and 43.8 °C.
For GCAAAGCCGAAAGGCTGC (((..(((....)))))), in that order: -14.2 kcal/mol and 54 °C.
Taken in the same sequence, the figures for GCAAAGCGAAAGCCCTGC (((..((....))..))) were -10.3 kcal/mol and 28.5 °C.
Regarding GCAAAGCGAAAGCTATGC (((.(((....))).))), the folding enthalpy in series [1] was -33.5 kcal/mol. The Tm in series [2] came out at 52 °C.
On to GCAAAGGGAAACCTCTGC (((.(((....))).))), for which the folding enthalpy in series [1] was -19.1 kcal/mol. Moreover, the Tm in series [2] stood at 33.8 °C.
Consider GCAAAGGGAAACCTTCGC ((.((((....)))).)), for which the folding enthalpy in series [1] was -26.8 kcal/mol. The Tm in series [2] stood at 39.2 °C.
For GCAAAGGGAAACCTTTAC (.(((((....))))).), in that order: -15.8 kcal/mol and 28 °C.
Take GCAAAGGGAAACCTTTGC (((((((....))))))): the folding enthalpy in series [1] was -45.1 kcal/mol. The Tm in series [2] came to 64.1 °C.
On to GCAAATCCGAAAGGATGC (((..(((....)))))), for which, in series [1], the folding enthalpy is -17.5 kcal/mol. Further, the Tm in series [2] was determined as 47.8 °C.
For GCAAATGCGAAAGCATGC (((..(((....)))))), in that order: -15 kcal/mol and 51.4 °C.
With GCAAATGGAAACATCTGC (((.(((....))).))), in series [1], the folding enthalpy was -20.3 kcal/mol. The Tm in series [2] was 33 °C.
Regarding GCAAATTCGAAAGAATGC (((..(((....)))))), the folding enthalpy in series [1] was -18.4 kcal/mol. Moreover, in series [2], the Tm was found to be 35.8 °C.
Taken in the same sequence, the figures for GCAACAGGAAACTGCTGC (((.(((....))).))) were -30.2 kcal/mol and 44.6 °C.
Taken in the same sequence, the figures for GCAACATCGAAAGATTGC (((..(((....)))))) were -19.8 kcal/mol and 34.2 °C.
For GCAACCCGAAAGGGATGC (((.(((....))).))), in that order: -32.9 kcal/mol and 63.5 °C.
As to GCAACCCGAAAGGGCTGC (((.(((....))).))), the folding enthalpy in series [1] was -44.6 kcal/mol. The Tm in series [2] was 60.6 °C.
On to GCAACCCGAAAGGGTGC (((.(((....)))))), for which the folding enthalpy in series [1] is -19.1 kcal/mol. For the same sequence, the Tm in series [2] was 64.1 °C.
For GCAACCGAAAGGTCTTGC ((((((....)))..))), in that order: -16.5 kcal/mol and 35.7 °C.
Take GCAACCGAAAGGTGCTGC ((((((....)))..))): in series [1], the folding enthalpy was -23.5 kcal/mol. The Tm in series [2] turned out to be 57.1 °C.
Regarding GCAACCGAAAGGTTATGC ((((((....)))..))), the folding enthalpy in series [1] was -12.3 kcal/mol. For the same sequence, the Tm in series [2] worked out at 44.1 °C.
Take GCAACCGAAAGGTTTGC ((((((....))).))): the folding enthalpy in series [1] is -23.6 kcal/mol. For the same sequence, the Tm in series [2] amounted to 55.7 °C.
Taken in the same sequence, the figures for GCAACCGAAAGGTTTTGC ((((((....)))..))) were -14.4 kcal/mol and 39.9 °C.
For GCAACGCGAAAGCACTGC (((..((....))..))), in that order: -11.4 kcal/mol and 41.4 °C.
Taken in the same sequence, the figures for GCAACGCGAAAGCCCTGC (((..((....))..))) were -7.63 kcal/mol and 23.8 °C.
As for GCAACGCGAAAGCGAGGC ((..(((....)))..)), in series [1], the folding enthalpy was -13.5 kcal/mol. Moreover, the Tm in series [2] is 59.9 °C.
For the sequence GCAACGGGAAACCGTCGC ((.((((....)))).)), in series [1], the folding enthalpy is -28.3 kcal/mol. The Tm in series [2] worked out at 49.4 °C.
For GCAACGGGAAACCGTTAC (.(((((....))))).), in that order: -13.3 kcal/mol and 38.6 °C.
For GCAACTACGAAAGTATGC (((..(((....)))))), in that order: -16.5 kcal/mol and 32.1 °C.
For GCAACTGGAAACAGCTGC (((.(((....))).))), in that order: -35.8 kcal/mol and 46.2 °C.
Regarding GCAAGACGAAAGTCCTGC (((.(((....))).))), the folding enthalpy in series [1] was -26.4 kcal/mol. Further, the Tm in series [2] was found to be 48.7 °C.
Consider GCAAGAGAAATCTTGC ((((((....)))))), for which the folding enthalpy in series [1] was -38.3 kcal/mol. Further, the Tm in series [2] came out at 52.8 °C.
For the sequence GCAAGCCCGAAAGGGTGC (((..(((....)))))), the folding enthalpy in series [1] was -14.4 kcal/mol. For the same sequence, the Tm in series [2] stood at 47.2 °C.
For GCAAGCGAAAGCTGGTGC ((((((....)))..))), in that order: -20.9 kcal/mol and 47.6 °C.
Taken in the same sequence, the figures for GCAAGCGAAAGCTGTTGC ((((((....)))..))) were -15.7 kcal/mol and 45.9 °C.
Taken in the same sequence, the figures for GCAAGCGAAAGCTTTTGC ((((((....)))..))) were -12.8 kcal/mol and 42.2 °C.
With GCAAGGACGAAAGTCTGC (((..(((....)))))), in series [1], the folding enthalpy was -17.5 kcal/mol. Besides, the Tm in series [2] turned out to be 44.6 °C.
Turning to GCAAGGCGAAAGCGTAGC ((.(.((....)).).)), the folding enthalpy in series [1] is -11.6 kcal/mol. Further, the Tm in series [2] came out at 40.5 °C.
Take GCAAGGCGAAAGCTATGC (((..((....))..))): the folding enthalpy in series [1] was -20.8 kcal/mol. Further, the Tm in series [2] turned out to be 42.4 °C.
Taken in the same sequence, the figures for GCAAGGCGAAAGCTTTGC ((((.((....)).)))) were -39 kcal/mol and 63.9 °C.
In the case of GCAAGTCCGAAAGGATGC (((..(((....)))))), the folding enthalpy in series [1] was -16.1 kcal/mol. In addition, in series [2], the Tm was 37.7 °C.
On to GCAAGTGGAAACACCTGC (((.(((....))).))), for which the folding enthalpy in series [1] was -25.3 kcal/mol. In addition, the Tm in series [2] was 40.5 °C.
Regarding GCAATCCGAAAGGATGC (((.(((....)))))), the folding enthalpy in series [1] is -26 kcal/mol. The Tm in series [2] is 56.4 °C.
For the sequence GCAATCGAAAGATTCTGC ((((((....)))..))), the folding enthalpy in series [1] was -16 kcal/mol. Further, in series [2], the Tm was determined as 33.7 °C.
For GCAATCGAAAGATTGTGC ((((((....)))..))), in that order: -27.1 kcal/mol and 51.1 °C.
For the sequence GCAATCGCGAAAGCGTGC (((..(((....)))))), in series [1], the folding enthalpy is -12.5 kcal/mol. Also, in series [2], the Tm worked out at 44 °C.
For GCAATCGGAAACAATTGC (((((.(....).))))), in that order: -27.9 kcal/mol and 38 °C.
Taken in the same sequence, the figures for GCAATCGGAAACGACTGC (((.(((....))).))) were -28.9 kcal/mol and 45.1 °C.
As for GCAATCTCGAAAGAGTGC (((..(((....)))))), the folding enthalpy in series [1] was -24.5 kcal/mol. In series [2], the Tm is 43.2 °C.
With GCAATGCGAAAGCACCGC ((..(((....)))..)), the folding enthalpy in series [1] was -9.88 kcal/mol. In addition, the Tm in series [2] was 33 °C.
Turning to GCAATGCGAAAGCCCTGC (((..((....))..))), the folding enthalpy in series [1] is -10.3 kcal/mol. Moreover, in series [2], the Tm turned out to be 28.4 °C.
Regarding GCAATGCGAAAGCCTCGC ((.(.((....)).).)), in series [1], the folding enthalpy is -10.9 kcal/mol. The Tm in series [2] came to 31.5 °C.
For GCAATGCGAAAGCGCTGC (((..((....))..))), in that order: -20 kcal/mol and 49.2 °C.
GCAATGCGAAAGCTATGC (((..((....))..))): the folding enthalpy in series [1] was -20.4 kcal/mol. In series [2], the Tm came out at 50.6 °C.
As to GCAATGCGAAAGCTTCGC ((.(.((....)).).)), the folding enthalpy in series [1] was -11.9 kcal/mol. Also, the Tm in series [2] was found to be 44 °C.
Taken in the same sequence, the figures for GCAATGCGAAAGCTTGGC ((.(.((....)).).)) were -19.1 kcal/mol and 40.6 °C.
Taken in the same sequence, the figures for GCAATGTCGAAAGACTGC (((..(((....)))))) were -20.3 kcal/mol and 44.9 °C.
Turning to GCAATTCGAAAGAAATGC (((.(((....))).))), the folding enthalpy in series [1] is -36.8 kcal/mol. The Tm in series [2] amounted to 46.1 °C.
With GCAATTCGAAAGAATGC (((.(((....)))))), the folding enthalpy in series [1] was -29.3 kcal/mol. The Tm in series [2] amounted to 48.1 °C.
Taken in the same sequence, the figures for GCACAACGAAAGTTATGC (((.(((....))).))) were -34.9 kcal/mol and 44.5 °C.
For GCACAACGAAAGTTCTGC (((.(((....))).))), in that order: -26.1 kcal/mol and 36.8 °C.
